According to ChEMBL document CHEMBL3792296, “Synthesis and antiproliferative activity of 9-benzylamino-6-chloro-2-methoxy-acridine derivatives as potent DNA-binding ligands and topoisomerase II inhibitors” (Eur J Med Chem, 2016):
Calls of active or inactive are those of the source. No cut-off for these calls is given here.

How the values were obtained:
A549 [1] = experiment: Induction of apoptosis in human A549 cells assessed as increase in expression of cleaved caspase 3 at 1 to 2.5 uM after 48 hrs by Western blot analysis; assay type: functional, cell-based
Outline: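 A549 cells grown to 80% confluency, treated with graded concentrations for 48 h, then lysed in Tris-HCl/NaCl/Triton X-100 buffer with protease inhibitors. 40 µg protein resolved on 12 or 15% SDS-PAGE and blotted to PVDF. Primary antibodies used at 1:1000 for 6-8 h, HRP anti-rabbit at 1:2000 for 2 h, ECL detection, β-actin as loading control.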

Calf thymus DNA [2] = experiment: Binding affinity to calf thymus DNA assessed as bathochromic shift at 10 uM after 5 mins by UV-vis spectrophotometry; assay type: nucleic-acid assay; details: Bos taurus
Outline: (§1)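 ctDNA at 0-44 µM is added to compound at 10 µM final in Tris-HCl buffer (pH 7.4). UV-vis absorption spectra are recorded after 5 min standing. The binding constant K_b is taken from a plot of absorption data against DNA concentration.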

A549 [3] = experiment: Induction of apoptosis in human A549 cells assessed as early apoptotic cells at 5 uM after 36 hrs by Annexin V-FITC/propidium iodide staining based FACS analysis (reference value: 0.29%); assay type: functional
Outline: (§2)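 A549 cells seeded at 2 × 10⁵ per well, incubated overnight, then treated at 0, 5 or 10 µM. The legend gives 36 or 48 h; the methods section states 24 h. Annexin V-FITC/PI kit staining followed by flow cytometry. Early and late apoptotic cells expressed as cumulative percentage relative to control.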

MCF7 = experiment: Antiproliferative activity against human MCF7 cells after 48 hrs by MTT assay; assay type: functional, cell-based; details: MCF7, 48 h
Outline: (§3)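 MTT assay: cells seeded at 4-8 × 10³ per well, incubated overnight at 37 °C in 5% CO₂, then given fresh medium with graded compound concentrations or equal DMSO for 48 h. MTT (5 mg/mL solution) added for a further 4 h, formazan dissolved in DMSO, absorbance read at 490 nm. Six cancer cell lines tested.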

[4] = Antiproliferative activity against human HCT116 cells after 48 hrs by MTT assay; assay type: functional, cell-based; details: HCT-116, 48 h; outline: as §3
A549 [5] = experiment: Cell cycle arrest in human A549 cells assessed as accumulation at G0/G1 phase at 0.5 uM after 36 hrs by propidium iodide staining based flow cytometry (reference value: 61.65%); assay type: functional
Calf thymus DNA [6] = experiment: Binding affinity to calf thymus DNA at 10 uM spectrofluorimetric analysis; assay type: nucleic-acid assay; details: Bos taurus
Outline: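 Compound at 10 µM final in 10 mM Tris-HCl, pH 7.4, titrated with ctDNA at 0-64 µM final. Emission recorded 420-750 nm with excitation at 400 nm using a xenon arc lamp source. Quenching constant K derived by Stern-Volmer fit, F₀/F = 1 + K[Q], where [Q] is the DNA concentration.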

CCRF-CEM = experiment: Antiproliferative activity against human CCRF-CEM cells after 48 hrs by MTT assay; assay type: functional, cell-based; outline: as §3
A549 [7] = experiment: Induction of apoptosis in human A549 cells assessed as late apoptotic cells at 10 uM after 48 hrs by Annexin V-FITC/propidium iodide staining based FACS analysis (reference value: 0.62%); assay type: functional; outline: as §2
A549 [8] = experiment: Induction of apoptosis in human A549 cells assessed as early apoptotic cells at 5 uM after 48 hrs by Annexin V-FITC/propidium iodide staining based FACS analysis (reference value: 0.94%); assay type: functional; outline: as §2
A549 [9] = experiment: Cell cycle arrest in human A549 cells assessed as accumulation at S phase at 1 uM after 36 hrs by propidium iodide staining based flow cytometry (reference value: 30.73%); assay type: functional
[10] = target: T1, DNA topoisomerase 1 (Homo sapiens) (UniProt P11387); experiment: Inhibition of human topoisomerase 1 assessed as reduction in enzyme-mediated relaxation of supercoiled pBR322 DNA at 50 to 100 uM after 10 to 15 mins by agarose gel electrophoresis
T1 sequence (whole entry): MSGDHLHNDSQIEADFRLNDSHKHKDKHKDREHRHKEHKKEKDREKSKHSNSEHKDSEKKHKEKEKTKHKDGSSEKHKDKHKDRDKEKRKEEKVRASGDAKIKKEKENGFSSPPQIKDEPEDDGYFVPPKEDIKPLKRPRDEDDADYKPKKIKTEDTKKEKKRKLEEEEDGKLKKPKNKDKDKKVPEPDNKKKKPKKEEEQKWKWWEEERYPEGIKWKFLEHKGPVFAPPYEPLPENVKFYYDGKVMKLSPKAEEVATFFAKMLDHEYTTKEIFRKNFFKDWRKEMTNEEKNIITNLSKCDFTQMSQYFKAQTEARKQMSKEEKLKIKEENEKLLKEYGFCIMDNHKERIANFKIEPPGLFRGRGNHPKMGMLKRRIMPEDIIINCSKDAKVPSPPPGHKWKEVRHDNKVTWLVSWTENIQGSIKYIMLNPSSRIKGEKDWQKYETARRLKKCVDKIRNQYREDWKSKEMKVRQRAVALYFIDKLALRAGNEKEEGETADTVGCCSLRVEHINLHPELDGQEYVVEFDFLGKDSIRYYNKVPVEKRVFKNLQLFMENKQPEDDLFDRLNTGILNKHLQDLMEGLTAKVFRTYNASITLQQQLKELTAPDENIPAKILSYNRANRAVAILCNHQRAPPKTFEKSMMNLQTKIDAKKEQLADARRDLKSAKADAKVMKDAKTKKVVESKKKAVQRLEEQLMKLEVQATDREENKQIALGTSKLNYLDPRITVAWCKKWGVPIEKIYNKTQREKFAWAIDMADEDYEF
Outline: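 Relaxation of 500 ng supercoiled pBR322 by 1 unit human Topo I or Topo IIα, with or without compound, in 20 µL reaction buffer at 37 °C for 10-15 min. Reactions stopped with loading buffer, run on 0.8% agarose in TAE at 80 V for 30 min. Gels stained with ethidium bromide 2.5 µg/mL and viewed under UV.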

A549 [11] = experiment: Antiproliferative activity against human A549 cells after 48 hrs by MTT assay; assay type: functional, cell-based; details: A549, 48 h; outline: as §3
Calf thymus DNA [12] = experiment: Binding affinity to calf thymus DNA after 5 mins by UV-vis spectrophotometry; assay type: nucleic-acid assay; details: Bos taurus; outline: as §1
A549 [13] = experiment: Induction of apoptosis in human A549 cells assessed as early apoptotic cells at 10 uM after 36 hrs by Annexin V-FITC/propidium iodide staining based FACS analysis (reference value: 0.29%); assay type: functional; outline: as §2
A549 [14] = experiment: Cell cycle arrest in human A549 cells assessed as accumulation at G0/G1 phase at 5 uM after 36 hrs by propidium iodide staining based flow cytometry (reference value: 61.65%); assay type: functional
A549 [15] = experiment: Cell cycle arrest in human A549 cells assessed as accumulation at S phase at 0.5 uM after 36 hrs by propidium iodide staining based flow cytometry (reference value: 30.73%); assay type: functional
Calf thymus DNA [16] = experiment: Binding affinity to calf thymus DNA assessed as hypochromicity change at 10 uM after 5 mins by UV-vis spectrophotometry relative to control; assay type: nucleic-acid assay; details: Bos taurus; outline: as §1
A549 [17] = experiment: Induction of apoptosis in human A549 cells assessed as late apoptotic cells at 5 uM after 36 hrs by Annexin V-FITC/propidium iodide staining based FACS analysis (reference value: 0.29%); assay type: functional; outline: as §2
A549 [18] = experiment: Induction of apoptosis in human A549 cells assessed as late apoptotic cells at 5 uM after 48 hrs by Annexin V-FITC/propidium iodide staining based FACS analysis (reference value: 0.62%); assay type: functional; outline: as §2

COc1ccc(CNc2c3ccc(Cl)cc3nc3ccc(OC)cc23)cc1
Activity (A549 [1]): Active
Activity (Calf thymus DNA [2]): 10 nm
Activity (A549 [3]): 2.14%
IC50 (MCF7): 6.95 µM
IC50 [4]: 6.32 µM
Activity (A549 [5]): 61.48%
KSV (Calf thymus DNA [6]): 1.02 ×10⁵ /M
IC50 (CCRF-CEM): 2.54 µM
Activity (A549 [7]): 82.46%
Activity (A549 [8]): 4.23%
Activity (A549 [9]): 29.55%
inhibition [10]: Active
IC50 (A549 [11]): 0.61 µM
Kb (Calf thymus DNA [12]): 1.68 ×10⁵ /M
Activity (A549 [13]): 3.24%
Activity (A549 [14]): 62.04%
Activity (A549 [15]): 30.4%
Activity (Calf thymus DNA [16]): 60%
Activity (A549 [17]): 10.47%
Activity (A549 [18]): 21.23%
